Data as given in ChEMBL document CHEMBL2040727, “Substituted thiazoles VI. Synthesis and antitumor activity of new 2-acetamido- and 2 or 3-propanamido-thiazole analogs” (2012).

Experiments:
Assay type in all cases: functional
HL-60(TB) = assay: Growth inhibition of human HL-60(TB) cells at 10 uM after 48 hrs by coulter counter analysis; details: HL-60, 48 h, read-out: GI
Summary of the method: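 Cells grown in RPMI 1640 with 10% FBS. Compound was dissolved in DMSO and diluted in PBS (under 1% DMSO final), then added in duplicate wells to culture at 6 × 10⁴ cells/ml. PBS/DMSO vehicle controls were included. Incubated at 37 °C, humidified 5% CO₂, for 48 h. Cells were diluted 10-fold in saline and Coulter-counted. Single-dose NCI-60 screen, read as percent growth inhibition.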

HCT-116 = assay: Growth inhibition of human HCT116 cells at 10 uM after 48 hrs by coulter counter analysis; details: HCT-116, 48 h, read-out: GI
Summary of the method: (§1)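 Single-dose NCI 60-line panel screen of test compounds. Cells grown in RPMI 1640 with 10% FBS. Compounds dissolved in DMSO, then diluted in phosphate buffer saline (final DMSO below 1%). Wells run in duplicate at 6 × 10⁴ cells/ml. Controls held PBS and DMSO at matching dilutions. Incubation 48 h at 37 °C under humidified 5% CO2. Cells diluted tenfold in saline and counted by Coulter counter. Percent growth inhibition taken from mean-graph of treated-cell growth.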

OVCAR-3 = assay: Growth inhibition of human OVCAR3 cells at 10 uM after 48 hrs by coulter counter analysis; details: OVCAR-3, 48 h, read-out: GI; summary of the method: as §1
NCI-H460 = assay: Growth inhibition of human NCI-H460 cells at 10 uM after 48 hrs by coulter counter analysis; details: NCI-H460, 48 h, read-out: GI; summary of the method: as §1
EKVX = assay: Growth inhibition of human EKVX cells at 10 uM after 48 hrs by coulter counter analysis; details: read-out: GI; summary of the method: as §1
SF-295 = assay: Growth inhibition of human SF295 cells at 10 uM after 48 hrs by coulter counter analysis; details: SF-295, 48 h, read-out: GI; summary of the method: as §1
SK-OV-3 = assay: Growth inhibition of human SKOV3 cells at 10 uM after 48 hrs by coulter counter analysis; details: SK-OV-3, 48 h, read-out: GI; summary of the method: as §1
SR = assay: Growth inhibition of human SR cells at 10 uM after 48 hrs by coulter counter analysis; details: read-out: GI
Summary of the method: (§2)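 Single-dose screen in the NCI 60 cell line panel. Cells grown in RPMI 1640 with 10% FBS. Compounds dissolved in DMSO and diluted in phosphate buffered saline, final DMSO under 1%. Duplicate wells seeded from culture at 6 × 10⁴ cells/ml. Incubated 48 h at 37 °C, humidified, 5% CO2. Cells diluted tenfold in saline and Coulter-counted. Percent growth inhibition computed against PBS/DMSO controls.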

U-251 = assay: Growth inhibition of human U251 cells at 10 uM after 48 hrs by coulter counter analysis; details: U-251, 48 h, read-out: GI; summary of the method: as §2
[1] = Growth inhibition of human NCI-ADR-RES cells at 10 uM after 48 hrs by coulter counter analysis; details: read-out: GI; summary of the method: as §1
HOP-92 = assay: Growth inhibition of human HOP92 cells at 10 uM after 48 hrs by coulter counter analysis; details: HOP-92, 48 h, read-out: GI; summary of the method: as §1
TK-10 = assay: Growth inhibition of human TK10 cells at 10 uM after 48 hrs by coulter counter analysis; details: TK-10, 48 h, read-out: GI; summary of the method: as §2
ACHN = assay: Growth inhibition of human ACHN cells at 10 uM after 48 hrs by coulter counter analysis; details: read-out: GI; summary of the method: as §1
DU-145 = assay: Growth inhibition of human DU145 cells at 10 uM after 48 hrs by coulter counter analysis; details: DU-145, 48 h, read-out: GI; summary of the method: as §1
M14 = assay: Growth inhibition of human M14 cells at 10 uM after 48 hrs by coulter counter analysis; details: M14, 48 h, read-out: GI; summary of the method: as §1
A549 = assay: Growth inhibition of human A549/ATCC cells at 10 uM after 48 hrs by coulter counter analysis; details: A549, 48 h, read-out: GI; summary of the method: as §1
MOLT-4 = assay: Growth inhibition of human MOLT4 cells at 10 uM after 48 hrs by coulter counter analysis; details: MOLT-4, 48 h, read-out: GI; summary of the method: as §1
SNB-19 = assay: Growth inhibition of human SNB19 cells at 10 uM after 48 hrs by coulter counter analysis; details: SNB-19, 48 h, read-out: GI; summary of the method: as §1
UACC-257 = assay: Growth inhibition of human UACC257 cells at 10 uM after 48 hrs by coulter counter analysis; details: UACC-257, 48 h, read-out: GI; summary of the method: as §2
KM12 = assay: Growth inhibition of human KM12 cells at 10 uM after 48 hrs by coulter counter analysis; details: KM12, 48 h, read-out: GI; summary of the method: as §1
NCI-H522 = assay: Growth inhibition of human NCI-H522 cells at 10 uM after 48 hrs by coulter counter analysis; details: NCI-H522, 48 h, read-out: GI; summary of the method: as §1
COLO 205 = assay: Growth inhibition of human COLO205 cells at 10 uM after 48 hrs by coulter counter analysis; details: COLO 205, 48 h, read-out: GI; summary of the method: as §1
SK-MEL-2 = assay: Growth inhibition of human SK-MEL-2 cells at 10 uM after 48 hrs by coulter counter analysis; details: SK-MEL-2, 48 h, read-out: GI; summary of the method: as §1
SNB-75 = assay: Growth inhibition of human SNB75 cells at 10 uM after 48 hrs by coulter counter analysis; details: SNB-75, 48 h, read-out: GI; summary of the method: as §2
MCF7 = assay: Growth inhibition of human MCF7 cells at 10 uM after 48 hrs by coulter counter analysis; details: MCF7, 48 h, read-out: GI; summary of the method: as §1

Compound | inhibition of growth at 10 µM (HL-60(TB)) [%] | inhibition of growth at 10 µM (HCT-116) [%] | inhibition of growth at 10 µM (OVCAR-3) [%] | inhibition of growth at 10 µM (NCI-H460) [%] | inhibition of growth at 10 µM (EKVX) [%] | inhibition of growth at 10 µM (SF-295) [%] | inhibition of growth at 10 µM (SK-OV-3) [%] | inhibition of growth at 10 µM (SR) [%] | inhibition of growth at 10 µM (U-251) [%] | inhibition of growth at 10 µM [1] [%] | inhibition of growth at 10 µM (HOP-92) [%] | inhibition of growth at 10 µM (TK-10) [%] | inhibition of growth at 10 µM (ACHN) [%] | inhibition of growth at 10 µM (DU-145) [%] | inhibition of growth at 10 µM (M14) [%] | inhibition of growth at 10 µM (A549) [%] | inhibition of growth at 10 µM (MOLT-4) [%] | inhibition of growth at 10 µM (SNB-19) [%] | inhibition of growth at 10 µM (UACC-257) [%] | inhibition of growth at 10 µM (KM12) [%] | further results
Cc1csc(NC(=O)C(C)N2CCN(C)CC2)n1 (stereo not given) | < 10 | 30.1 | < 10 | < 10 | < 10 | < 10 | < 10 | < 10 | 23.5 | < 10 | < 10 | < 10 | < 10 | < 10 | 25.5 | < 10 | 12.1 | < 10 | < 10 | < 10 | inhibition of growth at 10 µM (NCI-H522): 66.3%; inhibition of growth at 10 µM (COLO 205): < 10%; inhibition of growth at 10 µM (SK-MEL-2): < 10%; inhibition of growth at 10 µM (SNB-75): < 10%; inhibition of growth at 10 µM (MCF7): 35.6%
CC(C(=O)Nc1nccs1)N1CCN(c2ccccc2)CC1 (stereo not given) | < 10 | < 10 | < 10 | < 10 | < 10 | < 10 | < 10 | < 10 | < 10 | < 10 | < 10 | < 10 | < 10 | < 10 | < 10 | < 10 | < 10 | < 10 | < 10 | < 10 | inhibition of growth at 10 µM (NCI-H522): < 10%; inhibition of growth at 10 µM (COLO 205): < 10%; inhibition of growth at 10 µM (SK-MEL-2): < 10%; inhibition of growth at 10 µM (SNB-75): < 10%; inhibition of growth at 10 µM (MCF7): < 10%
Cc1csc(NC(=O)C(C)N2CCN(c3ccccc3)CC2)n1 (stereo not given) | < 10 | < 10 | < 10 | < 10 | < 10 | < 10 | < 10 | < 10 | < 10 | < 10 | < 10 | < 10 | < 10 | < 10 | < 10 | < 10 | < 10 | < 10 | < 10 | < 10 | inhibition of growth at 10 µM (NCI-H522): < 10%; inhibition of growth at 10 µM (COLO 205): < 10%; inhibition of growth at 10 µM (SK-MEL-2): < 10%; inhibition of growth at 10 µM (SNB-75): 24%; inhibition of growth at 10 µM (MCF7): < 10%
CCOC(=O)c1sc(NC(=O)C(C)N(CC)CC)nc1C (stereo not given) | < 10 | < 10 | < 10 | < 10 | < 10 | < 10 | < 10 | < 10 | < 10 | < 10 | < 10 | < 10 | < 10 | < 10 | < 10 | < 10 | < 10 | < 10 | < 10 | < 10 | inhibition of growth at 10 µM (NCI-H522): < 10%; inhibition of growth at 10 µM (COLO 205): < 10%; inhibition of growth at 10 µM (SK-MEL-2): < 10%; inhibition of growth at 10 µM (SNB-75): 16.4%; inhibition of growth at 10 µM (MCF7): < 10%
CCOC(=O)c1sc(NC(=O)C(C)N2CCCCC2)nc1C (stereo not given) | < 10 | < 10 | < 10 | < 10 | < 10 | < 10 | < 10 | < 10 | < 10 | < 10 | < 10 | < 10 | < 10 | < 10 | < 10 | < 10 | < 10 | < 10 | < 10 | < 10 | inhibition of growth at 10 µM (NCI-H522): < 10%; inhibition of growth at 10 µM (COLO 205): < 10%; inhibition of growth at 10 µM (SK-MEL-2): < 10%; inhibition of growth at 10 µM (SNB-75): < 10%; inhibition of growth at 10 µM (MCF7): < 10%
